Experimental data pooled from the literature.
Lines come from different studies, so protocols differ.
Organism: Plasmodium falciparum
Observed: parasite growth

Structure (SMILES) | method | strain | tested at | time | notes | measurement | value
COc1ccnn1-c1ccccc1NCC(=O)Nc1ccc(Oc2ccc(C)cc2)cc1 | – | 3D7 | – | 72 h | blood stage | EC50 | > 10000 nM
COC1=CC(c2ccc[nH]2)=N/C1=C\c1cc(Cc2ccc(OC(F)(F)F)cc2)c(C)[nH]1 | SYBR Green | D6 | – | 72 h | blood stage | IC50 | 3.17 nM
CCN(c1ccc(C)cc1)c1ccc(NC(=O)CN(C)c2ccccc2N2CCCC2=O)cn1 | – | 3D7 | – | 72 h | blood stage | EC50 | 4 nM
C[C@H]1Cc2c([nH]c3cc(Cl)c(F)cc23)[C@@]2(N1)C(=O)Nc1ccc(Cl)cc12 | – | DD2 | – | 72 h | blood stage | EC50 | 0.7 nM
COc1cc(/C=C2\CC/C(=C\c3ccc(O)c(OC)c3)C2=O)ccc1O | – | 3D7 | – | – | blood stage | EC50 | 250 nM
CC(C(=O)Nc1ccccc1Cl)n1ccc2ccc(-c3cnn(C)c3)cc21 (stereo not drawn) | – | 3D7 | – | 72 h | blood stage | EC50 | 1120 nM
Cc1ccc(N(CC2=NCCN2)c2cccc(O)c2)cc1 | SYBR Green | 3D7 | – | – | blood stage | IC50 | 1790 nM
Cc1ccc(Oc2ccc(NC(=O)C(C)(C)Nc3ccccc3N3CCCC3=O)cc2)cc1 | – | 3D7 | – | 72 h | blood stage | EC50 | > 10000 nM
COC1=CC(c2ccc[nH]2)=N/C1=C\c1[nH]c(C(=O)O)cc1Cc1ccc(Cl)cc1 | SYBR Green | D6 | – | 72 h | blood stage | IC50 | > 2500 nM
COc1cc(NC(C)CCCN)c2ncccc2c1 (stereo not drawn) | – | – | 100 µM | – | gametocyte | inhibition | 100%
Cn1cc(-c2ccc3ccn(CC(=O)Nc4ccccc4Cl)c3c2)c(C(F)(F)F)n1 | – | 3D7 | – | 72 h | blood stage | EC50 | 46 nM
N=C(N)N/N=C/c1c(Cl)cccc1Cl | SYBR Green | 3D7 | – | – | blood stage | IC50 | 39.8 nM
COc1cc(/C=C/C(=O)C(=Cc2ccc([N+](=O)[O-])cc2)C(=O)/C=C/c2ccc(O)c(OC)c2)ccc1O | – | 3D7 | – | – | blood stage | EC50 | 2770 nM
N#Cc1ccc(Oc2ccc(NC(=O)CNc3ccccc3N3CCCC3=O)cc2)cc1 | – | 3D7 | – | 72 h | blood stage | EC50 | 1400 nM
COC1=CC(c2ccc[nH]2)=N/C1=C\c1[nH]c(-c2ccccc2)cc1-c1ccccc1 | SYBR Green | D6 | – | 72 h | blood stage | IC50 | 16.6 nM
Cc1ccc(N(C)c2ccc(NC(=O)CN(C)c3ccccc3N3CCCC3=O)cn2)cc1 | – | 3D7 | – | 72 h | blood stage | EC50 | 13 nM
COc1cc(/C=C/c2cc(/C=C/c3ccc(O)c(OC)c3)n(-c3ccc(Cl)cc3Cl)n2)ccc1O | – | 3D7 | – | – | blood stage | EC50 | 3290 nM
Cc1nnc(-c2ccc3ccn(CC(=O)Nc4ccccn4)c3c2)o1 | – | 3D7 | – | 72 h | blood stage | EC50 | 4250 to 4780 nM
CCCN(c1ccc(C)cc1)c1ccc(NC(=O)CN(C)c2ccccc2N2CCCC2=O)cc1 | – | 3D7 | – | 72 h | blood stage | EC50 | 10 nM
COC1=CC(c2ccc[nH]2)=N/C1=C\c1cc(Cc2ccc(OC)cc2)c(-c2ccc(OC)cc2)[nH]1 | SYBR Green | D6 | – | 72 h | blood stage | IC50 | 89 nM
Cc1ccc(Oc2ccc(NC(=O)CNc3ccccc3N3CCCCC3=O)cc2)cc1 | – | 3D7 | – | 72 h | blood stage | EC50 | 2500 nM
CCC1=C(CC)/C(=C/c2cc(Cc3ccc(Cl)cc3)c(C)[nH]2)N=C1c1ccc[nH]1 | SYBR Green | D6 | – | 72 h | blood stage | IC50 | 343 nM
CO[C@H]1C[C@H](O[C@@H]2/C(C)=C/C[C@@H]3C[C@@H](C[C@]4(CC[C@H](C)[C@@H](C5CCCCC5)O4)O3)OC(=O)[C@@H]3C=C(C)/C(=N/O)[C@H]4OC/C(=C\C=C\[C@@H]2C)[C@]43O)O[C@@H](C)[C@@H]1O | – | NF54 | – | – | blood stage | IC50 | 698 nM
Cc1[nH]c(/C=C2\N=C(c3ccc[nH]3)C3=C2OCCO3)cc1Cc1ccc(Cl)cc1 | SYBR Green | D6 | – | 72 h | blood stage | IC50 | 14.3 nM
CC(C)N(c1ccc(NC(=O)CN(C)c2ccccc2N2CCCC2=O)cc1)c1ccc(Cl)c(F)c1 | – | 3D7 | – | 72 h | blood stage | EC50 | 39 nM
CCN(CC)CCOc1ccc2c(c1)C(=O)c1cc(OCCN(CC)CC)ccc1-2 | – | NF54 | – | – | blood stage | IC50 | 647 nM
COC1=C(OC)/C(=C/c2[nH]c(Cc3ccc(OC(F)(F)F)cc3)cc2Cc2ccc(OC(F)(F)F)cc2)N=C1c1ccc[nH]1 | SYBR Green | D6 | – | 72 h | blood stage | IC50 | 85.9 nM
COc1cc(/C=C/C(=O)C(=Cc2ccc(O)cc2)C(=O)/C=C/c2ccc(O)c(OC)c2)ccc1O | – | 3D7 | – | – | blood stage | EC50 | 4350 nM
COC1=C(OC)/C(=C/c2cc(-c3ccc(OC(F)(F)F)cc3)c(C)[nH]2)N=C1c1ccc[nH]1 | SYBR Green | D6 | – | 72 h | blood stage | IC50 | 521 nM
COc1cc(/C=C/C(=O)C(=Cc2ccccc2)C(=O)/C=C/c2ccc(O)c(OC)c2)ccc1O | – | 3D7 | – | – | blood stage | EC50 | 3790 nM
